Source: ChEMBL document CHEMBL3286131, “Design, synthesis and systematic evaluation of cytotoxic 3-heteroarylisoquinolinamines as topoisomerases inhibitors” (Eur J Med Chem, 2014)
Several values for one entry are separate records, joined by “and”; a condition that tells them apart may be missing. Equal values may be shown once.

Legend:
[1] = target: DNA topoisomerase 2-alpha (Homo sapiens) (UniProt P11388); assay: Inhibition of human DNA topoisomerase-2a-mediated relaxation of supercoiled DNA pBR322 at 20 uM after 4 hrs using ethidium bromide staining by agarose gel electrophoresis analysis
In short: (§1)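 Supercoiled pBR322 (200 ng) incubated with human topo IIα (1 unit) ± compound for 30 min at 30 °C. Buffer: 10 mM Tris-HCl pH 7.9, 50 mM NaCl, 50 mM KCl, 5 mM MgCl2, 1 mM EDTA, 1 mM ATP, BSA. Stopped with EDTA. 1% agarose gel run at 25 V for 4 h in TAE, ethidium bromide stain, supercoiled DNA quantified by UV imaging.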

[2] = target: T1, DNA topoisomerase 1 (Homo sapiens) (UniProt P11387); assay: Inhibition of recombinant human DNA topoisomerase-1-mediated relaxation of supercoiled DNA pBR322 at 100 uM after 7 hrs using ethidium bromide staining by agarose gel electrophoresis analysis
T1 sequence (whole entry): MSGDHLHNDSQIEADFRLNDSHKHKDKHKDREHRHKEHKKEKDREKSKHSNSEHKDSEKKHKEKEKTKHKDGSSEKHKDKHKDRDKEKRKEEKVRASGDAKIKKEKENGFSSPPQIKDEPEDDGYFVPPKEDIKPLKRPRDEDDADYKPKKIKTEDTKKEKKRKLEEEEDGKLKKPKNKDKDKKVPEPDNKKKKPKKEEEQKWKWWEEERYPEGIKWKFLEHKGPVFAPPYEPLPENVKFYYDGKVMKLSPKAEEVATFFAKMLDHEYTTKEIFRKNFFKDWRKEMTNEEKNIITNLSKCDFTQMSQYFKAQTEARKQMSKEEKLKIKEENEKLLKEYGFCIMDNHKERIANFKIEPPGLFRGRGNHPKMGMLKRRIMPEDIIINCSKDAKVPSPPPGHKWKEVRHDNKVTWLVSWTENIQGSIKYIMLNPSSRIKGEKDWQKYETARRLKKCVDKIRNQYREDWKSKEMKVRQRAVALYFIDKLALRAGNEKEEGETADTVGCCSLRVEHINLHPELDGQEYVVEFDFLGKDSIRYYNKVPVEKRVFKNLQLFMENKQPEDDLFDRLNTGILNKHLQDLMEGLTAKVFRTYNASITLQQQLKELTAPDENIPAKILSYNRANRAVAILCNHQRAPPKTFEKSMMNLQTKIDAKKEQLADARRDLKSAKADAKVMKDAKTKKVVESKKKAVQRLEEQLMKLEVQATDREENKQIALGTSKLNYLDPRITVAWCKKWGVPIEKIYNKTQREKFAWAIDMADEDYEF
In short: (§2)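 pBR322 (100 ng) incubated with recombinant human topo I (0.4 units) ± compound for 30 min at 37 °C. Buffer: 10 mM Tris-HCl pH 7.9, 150 mM NaCl, 0.1% BSA, 1 mM spermidine, 5% glycerol. Quenched with sarcosyl stop solution. 1% agarose gel run at 15 V for 7 h in TAE, ethidium bromide stain, supercoiled DNA quantified under UV.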

[3] = target: T1, DNA topoisomerase 1 (Homo sapiens); assay: Inhibition of recombinant human DNA topoisomerase-1-mediated relaxation of supercoiled DNA pBR322 at 20 uM after 7 hrs using ethidium bromide staining by agarose gel electrophoresis analysis; in short: as §2
[4] = target: DNA topoisomerase 2-alpha (Homo sapiens) (UniProt P11388); assay: Inhibition of human DNA topoisomerase-2a-mediated relaxation of supercoiled DNA pBR322 at 100 uM after 4 hrs using ethidium bromide staining by agarose gel electrophoresis analysis; in short: as §1
HeLa [5] = assay: Cell cycle arrest in human HeLa cells assessed as accumulation at G2/M phase phase at 10 uM after 24 hrs using ethidium bromide staining by flow cytometry analysis relative to control; type: functional; details: in the assay text read “propidium iodide staining” for “ethidium bromide staining”
In short: (§3)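 HeLa cells exposed to graded compound concentrations for 24 h, harvested by centrifugation, PBS-washed twice, fixed overnight on ice in 70% ethanol. Stained with 10 μg/mL propidium iodide plus 0.5 mg/mL RNase and 0.1% Triton X-100 in PBS, 30 min at 37 °C in the dark. Flow cytometry gates: sub-G0/G1, G0/G1, S, G2/M.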

[6] = Cytotoxicity against human HCT15 cells after 2 days; type: functional, cell-based, HCT-15
In short: (§4)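 Cells seeded at 2-4 × 10^4 per well in medium with 10% FBS and incubated overnight at 37 °C, 5% CO2. Graded compound concentrations added on day 2. CCK-8 reagent added on day 4 for a further 4 h, absorbance read at 450 nm. IC50 from a four-parameter logistic fit; mean ± S.D. of three experiments run in triplicate.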

HeLa [7] = assay: Cell cycle arrest in human HeLa cells assessed as accumulation at G0/G1 phase phase at 5 uM after 24 hrs using ethidium bromide staining by flow cytometry analysis relative to control; type: functional; details: in the assay text read “propidium iodide staining” for “ethidium bromide staining”; in short: as §3
DU-145 = assay: Cytotoxicity against human DU145 cells after 2 days; type: functional, cell-based; in short: as §4
HeLa [8] = assay: Cell cycle arrest in human HeLa cells assessed as accumulation at G0/G1 phase phase at 25 uM after 24 hrs using […] by flow cytometry analysis relative to control; type: functional; in short: as §3
HeLa [9] = assay: Cell cycle arrest in human HeLa cells assessed as accumulation at S phase phase at 25 uM after 24 hrs using […] by flow cytometry analysis relative to control; type: functional; in short: as §3
HeLa [10] = assay: Cell cycle arrest in human HeLa cells assessed as accumulation at sub-G0/G1 phase at 25 uM after 24 hrs using […] by flow cytometry analysis relative to control; type: functional; in short: as §3
HeLa [11] = assay: Cell cycle arrest in human HeLa cells assessed as accumulation at G2/M phase phase at 25 uM after 24 hrs using […] by flow cytometry analysis relative to control; type: functional; in short: as §3
HeLa [12] = assay: Cell cycle arrest in human HeLa cells assessed as accumulation at sub-G0/G1 phase at 10 uM after 24 hrs using ethidium bromide staining by flow cytometry analysis relative to control; type: functional; details: in the assay text read “propidium iodide staining” for “ethidium bromide staining”; in short: as §3
HeLa [13] = assay: Cell cycle arrest in human HeLa cells assessed as accumulation at S phase phase at 5 uM after 24 hrs using ethidium bromide staining by flow cytometry analysis relative to control; type: functional; details: in the assay text read “propidium iodide staining” for “ethidium bromide staining”; in short: as §3
HeLa [14] = assay: Cell cycle arrest in human HeLa cells assessed as accumulation at S phase phase at 10 uM after 24 hrs using ethidium bromide staining by flow cytometry analysis relative to control; type: functional; details: in the assay text read “propidium iodide staining” for “ethidium bromide staining”; in short: as §3
HeLa [15] = assay: Cell cycle arrest in human HeLa cells assessed as accumulation at G2/M phase phase at 50 uM after 24 hrs using […] by flow cytometry analysis relative to control; type: functional; in short: as §3
HeLa [16] = assay: Cell cycle arrest in human HeLa cells assessed as accumulation at S phase phase at 50 uM after 24 hrs using […] by flow cytometry analysis relative to control; type: functional; in short: as §3
HeLa [17] = assay: Cell cycle arrest in human HeLa cells assessed as accumulation at G0/G1 phase phase at 50 uM after 24 hrs using […] by flow cytometry analysis relative to control; type: functional; in short: as §3
HeLa [18] = assay: Cell cycle arrest in human HeLa cells assessed as accumulation at sub-G0/G1 phase at 50 uM after 24 hrs using […] by flow cytometry analysis relative to control; type: functional; in short: as §3
[19] = Cytotoxicity against human MCF10A cells after 2 days; type: cell-based, MCF-10A; in short: as §4
HeLa [20] = assay: Cell cycle arrest in human HeLa cells assessed as accumulation at G0/G1 phase phase at 10 uM after 24 hrs using ethidium bromide staining by flow cytometry analysis relative to control; type: functional; details: in the assay text read “propidium iodide staining” for “ethidium bromide staining”; in short: as §3
T47D = assay: Cytotoxicity against human T47D cells after 2 days; type: functional, cell-based; in short: as §4
HeLa [21] = assay: Cell cycle arrest in human HeLa cells assessed as accumulation at G2/M phase phase at 5 uM after 24 hrs using ethidium bromide staining by flow cytometry analysis relative to control; type: functional; details: in the assay text read “propidium iodide staining” for “ethidium bromide staining”; in short: as §3

Sequence of DNA topoisomerase 2-alpha (Homo sapiens) (P11388 whole entry): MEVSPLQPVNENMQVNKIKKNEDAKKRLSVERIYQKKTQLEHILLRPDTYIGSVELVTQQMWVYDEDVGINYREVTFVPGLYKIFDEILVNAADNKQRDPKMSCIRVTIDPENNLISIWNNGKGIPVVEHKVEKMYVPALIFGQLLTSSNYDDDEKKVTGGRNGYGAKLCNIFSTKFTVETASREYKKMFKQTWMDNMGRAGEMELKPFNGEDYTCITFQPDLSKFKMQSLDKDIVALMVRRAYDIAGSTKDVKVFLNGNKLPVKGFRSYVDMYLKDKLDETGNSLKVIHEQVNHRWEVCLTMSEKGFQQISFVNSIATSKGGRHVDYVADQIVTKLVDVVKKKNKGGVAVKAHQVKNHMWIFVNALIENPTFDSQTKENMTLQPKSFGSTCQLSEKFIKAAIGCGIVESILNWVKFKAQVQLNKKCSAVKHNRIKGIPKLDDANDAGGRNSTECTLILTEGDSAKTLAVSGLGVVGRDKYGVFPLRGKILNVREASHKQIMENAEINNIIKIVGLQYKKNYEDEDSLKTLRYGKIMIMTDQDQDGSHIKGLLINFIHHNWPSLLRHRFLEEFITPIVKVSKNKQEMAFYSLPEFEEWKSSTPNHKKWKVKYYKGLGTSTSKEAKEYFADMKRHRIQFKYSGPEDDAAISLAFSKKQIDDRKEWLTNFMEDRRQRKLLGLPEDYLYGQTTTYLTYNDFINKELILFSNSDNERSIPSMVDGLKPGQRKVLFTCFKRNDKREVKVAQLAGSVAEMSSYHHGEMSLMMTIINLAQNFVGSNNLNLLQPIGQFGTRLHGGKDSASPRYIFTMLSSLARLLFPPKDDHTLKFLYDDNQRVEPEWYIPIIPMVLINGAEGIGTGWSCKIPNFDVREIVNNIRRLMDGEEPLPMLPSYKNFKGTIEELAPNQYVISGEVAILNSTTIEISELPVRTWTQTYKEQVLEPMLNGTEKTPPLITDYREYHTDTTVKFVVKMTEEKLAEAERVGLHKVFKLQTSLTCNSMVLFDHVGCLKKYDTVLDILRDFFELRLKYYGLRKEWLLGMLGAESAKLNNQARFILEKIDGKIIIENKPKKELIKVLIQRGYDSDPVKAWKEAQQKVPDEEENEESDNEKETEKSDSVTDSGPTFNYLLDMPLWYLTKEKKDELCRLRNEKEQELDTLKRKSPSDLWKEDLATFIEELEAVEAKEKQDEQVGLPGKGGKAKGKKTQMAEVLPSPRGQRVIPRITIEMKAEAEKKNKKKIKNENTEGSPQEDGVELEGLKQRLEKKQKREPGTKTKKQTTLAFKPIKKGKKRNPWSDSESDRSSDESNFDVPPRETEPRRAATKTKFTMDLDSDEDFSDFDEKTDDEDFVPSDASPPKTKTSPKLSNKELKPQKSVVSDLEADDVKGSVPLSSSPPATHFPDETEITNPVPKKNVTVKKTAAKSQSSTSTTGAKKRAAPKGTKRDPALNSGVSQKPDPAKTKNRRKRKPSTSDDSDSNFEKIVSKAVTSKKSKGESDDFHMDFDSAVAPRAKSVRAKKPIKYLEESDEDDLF

| inhibition [2] | inhibition [3] | inhibition [4] | Compound | Activity (HeLa [5]) | IC50 ([6]; hct-15) | Activity (HeLa [7]) | Activity (HeLa [8]) | Activity (HeLa [9]) | Activity (HeLa [10]) | Activity (HeLa [11]) | Activity (HeLa [12]) | Activity (HeLa [13]) | Activity (HeLa [14]) | Activity (HeLa [15]) | Activity (HeLa [16]) | Activity (HeLa [17]) | Activity (HeLa [18]) | Activity (HeLa [20]) | IC50 (T47D; t47d) | Activity (HeLa [21]) | other results |
| --- | --- | --- | --- | --- | --- | --- | --- | --- | --- | --- | --- | --- | --- | --- | --- | --- | --- | --- | --- | --- | --- |
|  | 6.5% | 0% | CCN1CCN(c2nc(-c3cccs3)cc3ccc(C)cc23)CC1 |  |  |  |  |  |  |  |  |  |  |  |  |  |  |  |  |  |  |
| 77.5% and 89.6% | 0% | 3.6% and 13.7% | Cc1ccc2cc(-c3cccs3)nc(N3CCCCC3)c2c1 |  |  |  |  |  |  |  |  |  |  |  |  |  |  |  |  |  |  |
| 10.7% | 0% | 22.1% | Cc1ccc2cc(-c3cccs3)nc(N3CCNCC3)c2c1 | 14.5% |  | 65.59% | 49.19% | 4.72% | 26.67% | 18.81% | 5.76% | 11.32% | 10.13% | 1.35% | 1.26% | 6.92% | 90.48% | 68.71% |  | 14.91% | IC50 ([6]; Homo sapiens, HCT-15, 48 h): 1.29 µM; IC50 (DU-145; Homo sapiens, DU-145, 48 h): 4.15 µM; IC50 ([19]; Homo sapiens, MCF-10A, 48 h): 5.54 µM; IC50 (T47D; Homo sapiens, T47D, 48 h): 1.14 µM |

More lines, now with the values behind:

| Compound | inhibition [2] | inhibition [3] | inhibition [4] | Activity (HeLa [5]) | IC50 ([6]; hct-15) | Activity (HeLa [7]) | Activity (HeLa [8]) | Activity (HeLa [9]) | Activity (HeLa [10]) | Activity (HeLa [11]) | Activity (HeLa [12]) | Activity (HeLa [13]) | Activity (HeLa [14]) | Activity (HeLa [15]) | Activity (HeLa [16]) | Activity (HeLa [17]) | Activity (HeLa [18]) | Activity (HeLa [20]) | IC50 (T47D; t47d) | Activity (HeLa [21]) | other results |
| --- | --- | --- | --- | --- | --- | --- | --- | --- | --- | --- | --- | --- | --- | --- | --- | --- | --- | --- | --- | --- | --- |
| c1csc(-c2cc3ccccc3c(N3CCOCC3)n2)c1 | 0% |  |  |  |  |  |  |  |  |  |  |  |  |  |  |  |  |  |  |  | inhibition [1]: 0% |
| c1csc(-c2cc3ccccc3c(N3CCNCC3)n2)c1 |  |  |  | 16.57% | 1.25 µM | 59.83% | 67.7% | 8.71% | 1.77% | 14.88% | 1.85% | 13.11% | 12.03% | 0.72% | 1.16% | 4.52% | 90.21% | 61.34% | 9.53 µM | 16.28% | IC50 (DU-145; du-145): 17.6 µM; IC50 ([19]; mcf-10a): 44.1 µM |
| Nc1nc(-c2cccs2)cc2ccccc12 |  |  |  | 41.79% | 1.2 µM | 44.93% | 11.6% | 11.29% | 18.03% | 47.68% | 17.43% | 9.04% | 8.2% | 59.85% | 9.56% | 5.04% | 13.66% | 21.33% | 7.93 µM | 28.48% | IC50 (DU-145; Homo sapiens, DU-145, 48 h): > 50 µM; IC50 ([19]; Homo sapiens, MCF-10A, 48 h): > 50 µM |
| Cc1ccc2c(N3CCNCC3)nc(-c3cccs3)cc2c1 |  |  |  | 0.23% | 1.31 µM | 62.69% | 1.89% | 0.5% | 96% | 0.22% | 92.31% | 11.25% | 0.64% | 0.04% | 0.35% | 1.4% | 97.06% | 3.24% | 8.74 µM | 11.58% | IC50 (DU-145; Homo sapiens, DU-145, 48 h): 8.31 µM; IC50 ([19]; Homo sapiens, MCF-10A, 48 h): 7.25 µM |
